According to article PMC10281356 (Drug Delivery, 2023):

Key:
EGFP and luciferase mRNA = assay: Gel retardation assay, vector-mRNA binding; details: agarose gel electrophoresis
Procedure, shortened: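 Test compounds (peptide vectors, with or without PEG) mixed with EGFP or luciferase mRNA at 0.5:1 to 15:1 (w/w) to form self-assemblies. Run on agarose gel in 1× TAE at 140 V for 40 min. Stained with GelRed and imaged under UV. Unbound mRNA served as control. Complete binding was taken as loss of the free mRNA band.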

A549 cells = assay: MTT cytotoxicity assay on A549 cells; type: cell-based, human; details: peptide alone at 50 and 25 μg/mL, 24 h, n = 3
Procedure, shortened: (§1)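 Peptide vectors, PEGylated or not, were added alone at a series of concentrations to A549 or HepG2 cells, followed by MTT read-out. Viability (%) was calculated from absorbance of treated cells relative to untreated cells. Data given as mean ± SEM (n = 3) and compared by one-way ANOVA with Tukey's post-hoc test.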

HepG2 cells = assay: MTT cytotoxicity assay on HepG2 cells; type: cell-based, human; details: peptide alone at 50 and 25 μg/mL, 24 h, n = 3
Procedure, shortened: as §1

(PEG24)-KKALLAHALHLLA LLALHLAHALKKA-NH2 [PEG24LA, PEG24-LAH4-L1]
mRNA affinity compared with non-PEGylated LA peptide (EGFP and luciferase mRNA): comparable
cytotoxicity of peptide compared with non-PEGylated LA peptide (A549 cells): significantly lower
cytotoxicity of peptide compared with non-PEGylated LA peptide (HepG2 cells): significantly lower
